The values below come from ChEMBL document CHEMBL2380226, “Novel dual cyclooxygenase and lipoxygenase inhibitors targeting hyaluronan-CD44v6 pathway and inducing cytotoxicity in colon cancer cells” (Bioorg Med Chem, 2013).

In series [1] the test system is HT-29. In words: Cytotoxicity against human HT-29 cells assessed as decrease in cell survival after 18 hrs by MTS assay. It is filed as functional, cell-based. The following applies: HT-29, 18 h. A digest of the protocol: (§1)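 Cells were harvested, counted and seeded at 20 × 10^3 per well. After 18 h the medium was replaced with medium containing the agents. MTS/PMS reagent was freshly prepared at 2/0.92 mg/mL in DPBS and added in excess, then incubated at 5% CO2. Absorbance was read at 490 nm at 90 min, and cell-free blank absorbance was subtracted. IC50 is the concentration giving 50% inhibition of proliferation, reported as mean ± S.D. (three replicates of 4 independent analyses).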
In general terms: Formazan colour is commonly taken as a measure of viable cells.

Series [2] can be described thus: Inhibition of hyaluronan-induced CD44 antigen variant exon 6 activity in human HT-29 cells expressing Has2 assessed as decrease in cell survival after 18 hrs by MTS assay. It is filed as cell-based. The following applies: HT-29, 18 h. A digest of the protocol:
as §1

The nature of series [3]: Inhibition of hyaluronan-induced CD44 antigen variant exon 6 activity in human HCA-7 cells expressing Has2 assessed as decrease in cell survival after 18 hrs by MTS assay. It is filed as cell-based. The following applies: HCA-7, 18 h. Summed up:
as §1

Series [4] relates to HT-29. As to the kind of experiment: Inhibition of hyaluronan-induced CD44 antigen variant exon 6 activity in human HT29 cells assessed as decrease in COX-2 expression at 10 uM. The format is cell-based.
The species named for the next series is Ovis aries. As to the kind of experiment: Selectivity ratio of IC50 for sheep placental COX-2 to IC50 for ram seminal vesicle COX-1. It is filed as tissue-based.
Series [5] in a line: Inhibition of hyaluronan-induced CD44 antigen variant exon 6 activity in mouse APC10.1 cells expressing Has2 assessed as decrease in cell survival after 18 hrs by MTS assay. The format is cell-based. Summed up:
as §1

Series [6] in a line: Cytotoxicity against human HCA-7 cells assessed as decrease in cell survival after 18 hrs by MTS assay. It is filed as functional, cell-based. The following applies: HCA-7, 18 h. Summed up: as §1
Series [7] deals with T1, Prostaglandin G/H synthase 2 (Ovis aries, UniProt P79208).
T1 sequence (P79208 whole entry): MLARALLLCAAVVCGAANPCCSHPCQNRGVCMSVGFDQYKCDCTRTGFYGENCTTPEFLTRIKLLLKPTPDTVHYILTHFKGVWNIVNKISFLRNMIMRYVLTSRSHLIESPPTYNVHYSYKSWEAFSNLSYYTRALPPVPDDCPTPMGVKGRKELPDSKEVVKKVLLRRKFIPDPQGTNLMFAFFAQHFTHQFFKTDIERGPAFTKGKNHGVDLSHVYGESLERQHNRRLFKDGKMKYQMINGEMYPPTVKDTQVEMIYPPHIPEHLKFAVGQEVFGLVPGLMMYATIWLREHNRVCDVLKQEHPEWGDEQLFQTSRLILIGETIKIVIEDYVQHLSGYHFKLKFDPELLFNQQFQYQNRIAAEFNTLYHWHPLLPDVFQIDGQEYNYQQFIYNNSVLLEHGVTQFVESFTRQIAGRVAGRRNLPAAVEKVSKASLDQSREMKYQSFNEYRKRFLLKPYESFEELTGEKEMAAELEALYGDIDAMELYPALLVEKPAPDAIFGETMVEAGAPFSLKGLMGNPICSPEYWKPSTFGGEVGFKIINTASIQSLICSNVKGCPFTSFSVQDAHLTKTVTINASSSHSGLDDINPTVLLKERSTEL
In words: Inhibition of sheep placental COX-2 using arachidonic acid as substrate assessed as production of PGF2alpha by enzyme immunoassay in presence of stannous chloride. A digest of the protocol:
(§2)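 PGH2 formed by the enzyme is reduced with stannous chloride to PGF, which is quantified by competitive EIA. PGs compete with a PG-acetylcholinesterase tracer for PG antiserum, and the complex is captured on an anti-rabbit antibody-coated well. Ellman's reagent is developed and absorbance is read at 405 nm. Percent inhibition is taken against control incubations, and IC50 comes from the concentration-inhibition curve.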

The target of series [8] is T2, Prostaglandin G/H synthase 1 (Ovis aries, UniProt P05979).
T2 sequence (P05979 whole entry): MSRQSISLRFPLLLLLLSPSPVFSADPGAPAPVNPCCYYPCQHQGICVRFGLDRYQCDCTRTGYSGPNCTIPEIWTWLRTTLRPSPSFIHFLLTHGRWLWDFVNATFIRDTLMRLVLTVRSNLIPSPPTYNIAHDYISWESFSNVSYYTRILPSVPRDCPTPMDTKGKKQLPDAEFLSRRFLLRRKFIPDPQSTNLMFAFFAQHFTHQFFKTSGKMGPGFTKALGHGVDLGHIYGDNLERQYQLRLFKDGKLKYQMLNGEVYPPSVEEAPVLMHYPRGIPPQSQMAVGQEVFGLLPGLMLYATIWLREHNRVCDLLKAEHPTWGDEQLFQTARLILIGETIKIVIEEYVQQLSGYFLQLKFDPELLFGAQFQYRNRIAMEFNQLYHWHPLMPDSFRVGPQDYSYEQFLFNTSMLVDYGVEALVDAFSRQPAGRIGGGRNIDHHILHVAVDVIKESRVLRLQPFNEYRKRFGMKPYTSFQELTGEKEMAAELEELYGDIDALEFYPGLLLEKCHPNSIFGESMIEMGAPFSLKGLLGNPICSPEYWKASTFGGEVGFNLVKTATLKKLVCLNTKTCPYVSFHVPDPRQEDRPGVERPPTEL
In words: Inhibition of ram seminal vesicle COX-1 using arachidonic acid as substrate assessed as production of PGF2alpha by enzyme immunoassay in presence of stannous chloride. Summed up: as §2

Series [9] has as its system HT-29. As to the kind of experiment: Cytotoxicity against human HT-29 cells assessed as growth inhibition after 18 hrs by MTS assay. It is filed as functional, cell-based. Summed up: as §1
A short description of series [10]: Cytotoxicity against mouse APC10.1 cells assessed as decrease in cell survival after 18 hrs by MTS assay. The format is functional, cell-based. Summed up: as §1
For series [11], the system named is HT-29. In words: Inhibition of hyaluronan-induced CD44 antigen variant exon 6 activity in human HT29 cells assessed as decrease in 5-LOX expression at 10 uM. The format is cell-based.
The species entered for series [12] is Mus musculus. In words: Inhibition of hyaluronan-induced CD44 antigen variant exon 6 activity in mouse APC10.1 cells assessed as cell growth inhibition after 18 hrs by MTS assay. It is filed as cell-based. Summed up: as §1
For series [13], the system named is HCA-7. In words: Cytotoxicity against human HCA-7 cells assessed as growth inhibition after 18 hrs by MTS assay. The format is functional, cell-based. A digest of the protocol: as §1
A short description of series [14]: Inhibition of potato 5-LOX using arachidonic acid as substrate assessed as production of hydroperoxides after 5 mins […]. Also on record: species or system Solanum tuberosum. A digest of the protocol:
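Potato 5-LOX was tested with a commercial lipoxygenase screening kit that measures hydroperoxides. Compounds were dissolved in minimal DMSO and diluted in the supplied buffer. The reaction was started with arachidonic acid and shaken for 5 min. Chromogen was added, shaken for 5 min, and absorbance read at 500 nm. Percent inhibition was taken against control, and IC50 was derived from the concentration-inhibition curve from duplicate determinations.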

For series [15], the species on record is Mus musculus. In words: Inhibition of hyaluronan-induced CD44 antigen variant exon 6 activity in mouse APC10.1 cells assessed as cell growth inhibition at 2 to 50 uM after 24 hrs by MTT assay. It is filed as cell-based. A digest of the protocol: (§3)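 Cells were treated for 24 h at four concentrations in triplicate. MTT (stock 5 mg/ml in PBS, pH 7.2, filtered) was then added and incubated for 4 h at 37°C. Formazan was solubilized with 10% SDS in 0.01 N HCl, and absorbance was read at 570 nm to give viability.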

The species entered for series [16] is Mus musculus. In words: Cytotoxicity against mouse APC10.1 cells expressing COX and LOX assessed as growth inhibition at 2 to 50 uM after 24 hrs by MTT assay. The format is functional, cell-based. A digest of the protocol:
as §3

The test system of series [17] is HCA-7. As to the kind of experiment: Cytotoxicity against human HCA-7 cells assessed as growth inhibition at 2 to 50 uM after 24 hrs by MTT assay. The format is functional, cell-based. A digest of the protocol: as §3
For series [18], the system named is HT-29. In words: Cytotoxicity against human HT-29 cells assessed as growth inhibition at 2 to 50 uM after 24 hrs by MTT assay. The format is functional, cell-based. Summed up: as §3
Series [19] can be described thus: Cytotoxicity against rat IEC-6 cells assessed as growth inhibition at 2 to 50 uM after 24 hrs by MTT assay. The format is cell-based. The following applies: iec-6, 24 h. Summed up:
as §3

SMILES strings stand for the structures. Active and inactive are the calls of the source. No cut-off for these calls is given here.

Regarding `CC(C)(C)C1=CC(=NNC(=O)c2ccccc2)C=C(C(C)(C)C)C1=O`, the IC50 turned out to be 15 µM with HT-29 [1]; 38.5 µM in [2]; 26.4 µM in series [3]; 31 µM in series [5]; 12.5 µM in series [6]; 9.5 µM in series [7]. For the same compound, the values for the IC50 in series [8], in [10] and in [14] were 14 µM, 20 µM and 5.1 µM, respectively. Besides, the inhibition entry with HT-29 [4] and with HT-29 [11] was “Active” in each case. Also, the Ratio IC50 in the series filed under Ovis aries was found to be 0.68. The “growth inhibition (GI)” value in the series on HT-29 [9], in the series listed under Mus musculus [12] and in the series with HCA-7 [13] was “Dose-dependent effect” each time.

In the case of `CC(C)(C)c1cc(/C=C2\SC(N)=NC2=O)cc(C(C)(C)C)c1O` [DARBUFELONE], the IC50 in series [7] came to 0.48 µM; in series [8], 35 µM.

Consider `CC(C)(C)c1cc(/C=C2\SC(=N)NC2=O)cc(C(C)(C)C)c1O` [DARBUFELONE], for which, in the series filed under Ovis aries, the Ratio IC50 stood at 0.014. Besides, in series [14], the IC50 was found to be 0.77 µM.

For `CC(C)(C)C1=CC(=NNC(=O)c2ccncc2)C=C(C(C)(C)C)C1=O`, the IC50 with HT-29 [1] is 15.2 µM; in series [2] it was 5.4 µM; in series [3], 38.6 µM; in [5] it was 18.3 µM; in series [6] it was 12 µM; in series [7], 7.6 µM. The IC50 is 55.7 µM in series [8], 8.9 µM in series [10] and 20 µM in series [14]. The inhibition entry in the series with HT-29 [4] and with HT-29 [11] was “Active” each time. For the same compound, the Ratio IC50 in the series listed under Ovis aries came out at 0.14. The “growth inhibition (GI)” value with HT-29 [9], in the series listed under Mus musculus [12] and in the series on HCA-7 [13] was “Dose-dependent effect” in each case.

With `CC(C)(C)C1=CC(=NNC(=O)c2cccnc2)C=C(C(C)(C)C)C1=O`, the IC50 in the series on HT-29 [1] amounted to 11 µM; in series [2], 28.6 µM; in series [3], 34.5 µM; in series [5], 12.2 µM; in series [6] it was 6.5 µM; in [7] it was 9.3 µM. The IC50 in series [8] was determined as 48.6 µM; in series [10], 7.5 µM. The “growth inhibition (GI)” value in the series listed under Mus musculus [15], in the series filed under Mus musculus [16], with HCA-7 [17] and in the series on HT-29 [18] was “Active” each time. For the same compound, the inhibition entry in the series on HT-29 [4] and in the series on HT-29 [11] was “Active” each time. In the series filed under Ovis aries, the Ratio IC50 stood at 0.19. Further, the “growth inhibition (GI)” value in the series with HT-29 [9], in the series listed under Mus musculus [12] and with HCA-7 [13] was “Dose-dependent effect” in each case. In addition, in series [19], the Activity entry is “Non-toxic”.

As for `Cc1ccc(-c2cc(C(F)(F)F)nn2-c2ccc(S(N)(=O)=O)cc2)cc1` [CELECOXIB], the IC50 with HT-29 [1] stood at 3 µM; in [2], 18.3 µM; in series [3], 17.5 µM; in series [5], 6 µM; in [6], 2 µM; in series [10] it was 4.2 µM. Also, the inhibition entry with HT-29 [4] and in the series with HT-29 [11] was “Active” each time. Also, the “growth inhibition (GI)” value in the series on HT-29 [9], in the series listed under Mus musculus [12] and in the series with HCA-7 [13] was “Dose-dependent effect” in each case.

As a reminder, the IC50 is the concentration at which inhibition is half-maximal.
